Measured values published in the EternaBench riboswitch data.

Test system: MS2 coat protein
Experiment: apparent Kd, MS2 coat protein; higher = weaker binding; RNA-MaP array; FMN 200 µM where present
How it was run: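 The apparent Kd is reported as the median of filtered per-cluster binding-curve fits. To get these curves, designs transcribed by stalled E. coli RNA polymerase on Illumina sequencing-chip clusters were titrated with SNAP-549-labelled MS2 coat protein from 0.7 or 1.5 nM, doubling to 3 µM. Titrations were run without and then with constant ligand in 100 mM Tris-HCl pH 7.5, 80 mM KCl, 4 mM MgCl2, BSA, DTT, yeast tRNA and Tween-20, and green signal was normalised to red-channel RNA signal and control-cluster median Fmax.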

[1] = designed as: ON switch for flavin mononucleotide, no ligand
[2] = ligand present: flavin mononucleotide, designed as: ON switch for flavin mononucleotide
[3] = designed as: OFF switch for flavin mononucleotide, no ligand
[4] = ligand present: flavin mononucleotide, designed as: OFF switch for flavin mononucleotide

| Sequence | apparent Kd [1] [µM] | apparent Kd [2] [µM] | apparent Kd [3] [µM] | apparent Kd [4] [µM] |
| --- | --- | --- | --- | --- |
| CGUGACUACAUAGGAUAUUGAUACAUGAGGAUCACCCAUGUCACCCAUUUAUAUAUUAGUGUUGACAAGAAGGAUGUGGUCACG | 0.0162 | 0.00725 | – | – |
| GAGUGGUGGAGAGGAUAUACAUUGUUAUUCACUGUAGAAGGUUCUAACAUGAGGAUCACCCAUGUAGGACUAUUCCUGAGUUUU | 0.0124 | 0.00982 | – | – |
| GAGUGACAUGAGGAUCACCCAUGUGAGGAUAUCGGACGGACCUAGUUAACUUCCGCCGCGAGAAGGCACAUCGG | – | – | 0.0987 | 0.0338 |
| UUGCAGUCAUCAGGAUAUAGUAUUACGGCCAUUUAUAUUUUCAUACAUGAGGAUCACCCAUGUCGCUAGAAGGGAUUAUCGAUU | – | – | 0.0477 | 0.043 |
| GGACAGCGAGGAUAUACGUGUACGUUAUCCUCUAUGGGUCAACAUGAGGAUCACCCAUGUAGAAGGCGCAUAAU | – | – | 0.0194 | 0.0281 |
| UAUUAGUAAGGAUAUCCUUGCAUGGACGAAAGUCCAUGCAAGGAGAAGGUACAUGAGGAUCACCCAUGUUCAUU | – | – | 0.0172 | 0.0179 |
| AUCAGCACGUGAGGAUAUGCGUCACUGCGUCAGCAGUGCGGUAAGAUCACAUGAGGAUCACCCAUGUAGAAGGCACGAGCUGAU | – | – | 0.0214 | 0.0498 |
| CCCACGAAAGUCGAACGAUGUAGCAGAAGGACAAUAACAUGACAUGAGGAUCACCCAUGUGCCAUGUAGGAUAUGCUACAUGGG | – | – | 0.00824 | 0.00714 |
| AUCCGGCGUGUAGGAUAUGGAUCCGAUUAGGAUCCAGAAGGACAUGAGGAUCACCCAUGUACAUGUAAACAGUCAUCACCGGAC | – | – | 0.0115 | 0.136 |
| UUAUAAAAGCAGAAGGGCCGAUUAAGGAUCCGCAUGGCGCUGGACAUGAGGAUCACCCAUGUAAGGCAGGAUAUGCAAAAUAAG | – | – | 0.458 | 0.0248 |
| AUGUGACGGUGCGCAUGUGGACGGAGAAGGCAGACAUGAGGAUCACCCAUGUGAGCCUGCUAUUCUGAGGAUAUCCGUUCGCAC | – | – | 0.0317 | 0.158 |
| AAAAGUAGAGGAUAUACAUGAGGAUCACCCAUGUAGAAAGGAAGUAUAUAUAUGGCGUGUAGAAGGCUGCAUGA | – | – | 0.0345 | 0.0322 |
| GGACGUCACAUUCACAUGAGGAUCACCCAUGUCAAAAGACAUGAGGAUAUGGAUCCUAAUUGGAUCCAGAAGGCAUGGACGUCC | 1.14 | 0.0706 | – | – |
| CUUUAACUACAAUUACAUGAGGAUCACCCAUGUUUUGGGAUGCAGGAUAUGUGGUAUAUUAAUUAACAGAAGGGCAAUAAUUAA | 0.0407 | 0.0389 | – | – |
| UUGUGCUGAGAGAAGGUUCAAACUACAUAUUGCGCACAUGAGGAUCACCCAUGUUGGUGAAUAAGAAAGGAUAUUUUACUGUAU | – | – | 0.244 | 0.184 |
| GUAGCUAACGGAGGAUAUUCAUACCGGAAACGGACAUGAGGAUCACCCAUGUGGCGAAAGCCAUGGGAGAAGGCCGUUAGCUAC | 0.918 | 0.147 | – | – |
| UUGGACAUCGUAGGAUAUGUAGGAUAUUCCUACAUGAGGAUCACCCAUGUUGACAUGGAAGAAGGACAGAAGGACGAUGUCCAU | 0.207 | 0.00412 | – | – |
| CAGCCCUGAGGAUAUCCCUACUCGCACAUGAGGAUCACCCAUGUCCUCCUCCGGGCUUCGGGAGAAGGCAGGUCUC | – | – | 0.0225 | 0.0935 |
| GGUGGACAUGAGGAUCACCCAUGUGAGGAUAUCGGCUGGCUAGCGGCUGACGGCUGCUCGAGAAGGCGCAUUGU | – | – | 0.0658 | 0.0849 |
| GGAUGACAAAGUCAUCCUAUUCGAACAUGAGGAUCACCCAUGUAGGAUAUGCAACUCAAAGAGUUGCAGAAGGACAUGUGCCUU | – | – | 0.0309 | 0.153 |
